# Experimental data as given in ChEMBL document CHEMBL3352559, “Synthesis and pharmacological investigation of aralkyl diamine derivatives as potential triple reuptake inhibitors” (Eur J Med Chem, 2014).
# Key:
# Salmonella typhimurium [1] = assay: Mutagenic activity in Salmonella typhimurium TA98 assessed as number of reversion mutation at 10 ug/plate; type: toxicity, organism-based; settings: salmonella enterica subsp. enterica serovar typhimurium
# Method in brief: (§1)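 Ames reversion test in Salmonella typhimurium TA98 and TA100, with and without rat liver S9 metabolic activation. Compound was dissolved in DMSO and added at 3–5000 μg/plate. Each dose, vehicle and positive control was plated in triplicate, and revertant colonies were counted.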
# Salmonella typhimurium [2] = assay: Mutagenic activity in Salmonella typhimurium TA98 assessed as number of reversion mutation at 30 ug/plate; type: toxicity, organism-based; settings: salmonella enterica subsp. enterica serovar typhimurium; method in brief: as §1
# Salmonella typhimurium [3] = assay: Mutagenic activity in Salmonella typhimurium TA98 assessed as number of reversion mutation at 300 ug/plate; type: toxicity, organism-based; settings: salmonella enterica subsp. enterica serovar typhimurium; method in brief: as §1
# Salmonella typhimurium [4] = assay: Mutagenic activity in Salmonella typhimurium TA98 assessed as number of reversion mutation at 1000 ug/plate; type: toxicity, organism-based; settings: salmonella enterica subsp. enterica serovar typhimurium; method in brief: as §1
# Salmonella typhimurium [5] = assay: Mutagenic activity in Salmonella typhimurium TA98 assessed as number of reversion mutation at 5000 ug/plate; type: toxicity, organism-based; settings: salmonella enterica subsp. enterica serovar typhimurium; method in brief: as §1
# [6] = target: Sodium-dependent serotonin transporter (Homo sapiens, UniProt P31645); assay: Inhibition of [3H]-serotonin uptake in human SERT expressed in HEK293 cells by scintillation counting; type: cell-based
# Rattus norvegicus [7] = assay: Antidepressant activity in rat assessed as reduction in immobility time at 10 mg/kg, po by forced swimming test relative to control; type: functional
# Method in brief: (§2)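 Male rats dosed orally at 5, 10 or 20 mg/kg alongside vehicle and venlafaxine 30 mg/kg PO groups. 1 h post-dose, each rat placed in a glass cylinder (40 cm × 18 cm) holding 15 cm of 25 ± 1 °C water. Immobility time recorded over a 6 min trial; significant main effects followed by post hoc Fisher's test.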
# Rattus norvegicus [8] = assay: Antidepressant activity in rat assessed as reduction in immobility time at 20 mg/kg, po by forced swimming test relative to control; type: functional; method in brief: as §2
# [9] = Acute toxicity in KM mouse assessed as survival at 750 mg/kg, po up to 14 days (reference value: 100%); type: organism-based; design: dose 750 mg/kg, route oral; settings: in vivo
# [10] = Mean residence time in Sprague-Dawley rat at 0.5 mg/kg, iv; type: ADME, organism-based; design: dose 0.5 mg/kg, route intravenous; settings: in vivo
# Method in brief: (§3)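 Male SD rats, fasted overnight until 6 h post-dose; single 0.5 mg/kg femoral-vein injection; blood drawn into heparin at 5, 15, 30 min, 1, 2 and 4 h; plasma stored at -40 °C; drug levels by LC/MS/MS; noncompartmental parameters.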
# [11] = Apparent volume of distribution during terminal phase in Sprague-Dawley rat at 2 mg/kg, po; type: ADME, organism-based; design: dose 2 mg/kg, route oral; settings: in vivo, read-out: Vz/F
# Method in brief: (§4)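 Male SD rats, fasted overnight until 6 h post-dose. PO group received single 2 mg/kg with heparinized blood sampled at 5, 15, 30 min, 1, 2, 4, 8, 24 h. IV group received single 0.5 mg/kg via femoral vein with sampling at 5, 15, 30 min, 1, 2, 4 h. Plasma stored at -40 °C, quantified by LC/MS/MS; 24 rats per group.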
# [12] = Apparent oral clearance in Sprague-Dawley rat at 2 mg/kg, po; type: ADME, organism-based; design: dose 2 mg/kg, route oral; settings: in vivo; method in brief: as §4
# [13] = Cmax in Sprague-Dawley rat at 2 mg/kg, po; type: ADME, organism-based; design: dose 2 mg/kg, route oral; settings: in vivo; method in brief: as §4
# [14] = Cmax in Sprague-Dawley rat at 0.5 mg/kg, iv; type: ADME, organism-based; design: dose 0.5 mg/kg, route intravenous; settings: in vivo; method in brief: as §4
# [15] = Drug uptake in Sprague-Dawley rat plasma at 0.5 mg/kg iv after 0.08 hrs; type: ADME, organism-based; design: dose 0.5 mg/kg, route intravenous; method in brief: as §3
# [16] = Drug uptake in Sprague-Dawley rat plasma at 0.5 mg/kg iv after 1 hrs; type: ADME, organism-based; design: dose 0.5 mg/kg, route intravenous; method in brief: as §3
# [17] = Drug uptake in Sprague-Dawley rat plasma at 0.5 mg/kg iv after 4 hrs; type: ADME, organism-based; design: dose 0.5 mg/kg, route intravenous; method in brief: as §3
# [18] = Ratio of drug level in Sprague-Dawley rat brain to plasma at 0.5 mg/kg iv after 0.08 hrs; type: ADME, organism-based; design: dose 0.5 mg/kg, route intravenous; settings: read-out: BPR
# [19] = Ratio of drug level in Sprague-Dawley rat brain to plasma at 0.5 mg/kg iv after 4 hrs; type: ADME, organism-based; design: dose 0.5 mg/kg, route intravenous; settings: read-out: BPR
# [20] = target: Adenosine receptor A3 (Homo sapiens) (UniProt P0DMS8); assay: Displacement of [3H]ABMECA from human adenosine A3 receptor at 10 uM relative to control
# Method in brief: (§5)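 Outsourced CNS panel of 55 receptor binding assays run by Cerep. Compound tested at 10 μM, the default primary-binding concentration, with inhibition expressed relative to control. Inhibition above 50% taken as a significant effect.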
# [21] = target: Beta-1 adrenergic receptor (Homo sapiens) (UniProt P08588); assay: Displacement of [3H]CGP-12177 from human beta1-adrenergic receptor at 10 uM relative to control; method in brief: as §5
# [22] = target: Type-1 angiotensin II receptor (Homo sapiens) (UniProt P30556); assay: Displacement of [125I][Sar1,Ile8]-ATII from human angiotensin AT1 receptor at 10 uM relative to control; method in brief: as §5
# [23] = target: Cholecystokinin receptor type A (Homo sapiens) (UniProt P32238); assay: Displacement of [125I]CCK-8s from human CCKA at 10 uM relative to control; method in brief: as §5
# [24] = target: D(2) dopamine receptor (Homo sapiens) (UniProt P14416); assay: Displacement of [3H]N-Methylspiperone from human dopamine D2S receptor at 10 uM relative to control; method in brief: as §5
# [25] = target: C-X-C chemokine receptor type 2 (Homo sapiens) (UniProt P25025); assay: Displacement of [125I]IL-8 from CXCR2 receptor (unknown origin) at 10 uM relative to control; method in brief: as §5
# [26] = target: C-C chemokine receptor type 1 (Homo sapiens) (UniProt P32246); assay: Displacement of [125I]MIP-1alpha from human CCR1 receptor at 10 uM relative to control; method in brief: as §5
# [27] = target: Histamine H2 receptor (Homo sapiens) (UniProt P25021); assay: Displacement of [125I]APT from human histamine H2 receptor at 10 uM relative to control; method in brief: as §5
# [28] = target: Prostaglandin E2 receptor EP4 subtype (Homo sapiens) (UniProt P35408); assay: Displacement of [3H]PGE2 from human EP4 receptor at 10 uM relative to control; method in brief: as §5
# [29] = target: 5-hydroxytryptamine receptor 6 (Homo sapiens) (UniProt P50406); assay: Displacement of [3H]LSD from human 5-HT6 receptor at 10 uM relative to control; method in brief: as §5
# [30] = target: Somatostatin receptor (Homo sapiens) (UniProt P35346+P30874+P31391+P30872+P32745); assay: Displacement of [125ITyr11- somatostatin-14 from sst receptor (unknown origin) at 10 uM relative to control; type: protein assay; method in brief: as §5
# [31] = target: L-type calcium channel, verapamil binding site (Homo sapiens, UniProt O60840+Q01668+Q13698+Q13936); assay: Inhibition of human L-type calcium channel verapamil binding site at 10 uM by [3H]D88 binding assay relative to control
# Method in brief: (§6)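 Outsourced CNS receptor panel (55 binding assays); compound tested at 10 μM in primary radioligand binding; specific binding inhibition expressed relative to control, with >50% inhibition taken as a significant effect.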
# Homo sapiens = organism: Homo sapiens; assay: Inhibition of SKca channel (unknown origin) at 10 uM by [125I]apamin binding assay relative to control; method in brief: as §6
# [32] = Drug uptake in Sprague-Dawley rat brain at 0.5 mg/kg ip after 2 hrs
# [33] = Drug uptake in Sprague-Dawley rat brain at 0.5 mg/kg ip after 0.08 hrs
# Adenosine receptor A3 (Homo sapiens), sequence (P0DMS8 whole entry): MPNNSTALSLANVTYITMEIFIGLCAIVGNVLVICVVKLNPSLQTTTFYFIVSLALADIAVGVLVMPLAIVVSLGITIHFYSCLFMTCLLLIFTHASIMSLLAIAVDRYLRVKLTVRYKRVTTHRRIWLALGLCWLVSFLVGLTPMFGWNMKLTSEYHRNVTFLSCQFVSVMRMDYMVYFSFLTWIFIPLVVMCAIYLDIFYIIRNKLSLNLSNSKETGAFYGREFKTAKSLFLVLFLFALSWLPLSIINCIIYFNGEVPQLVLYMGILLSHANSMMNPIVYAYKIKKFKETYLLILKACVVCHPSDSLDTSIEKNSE
# 5-hydroxytryptamine receptor 6 (Homo sapiens), sequence (P50406 whole entry): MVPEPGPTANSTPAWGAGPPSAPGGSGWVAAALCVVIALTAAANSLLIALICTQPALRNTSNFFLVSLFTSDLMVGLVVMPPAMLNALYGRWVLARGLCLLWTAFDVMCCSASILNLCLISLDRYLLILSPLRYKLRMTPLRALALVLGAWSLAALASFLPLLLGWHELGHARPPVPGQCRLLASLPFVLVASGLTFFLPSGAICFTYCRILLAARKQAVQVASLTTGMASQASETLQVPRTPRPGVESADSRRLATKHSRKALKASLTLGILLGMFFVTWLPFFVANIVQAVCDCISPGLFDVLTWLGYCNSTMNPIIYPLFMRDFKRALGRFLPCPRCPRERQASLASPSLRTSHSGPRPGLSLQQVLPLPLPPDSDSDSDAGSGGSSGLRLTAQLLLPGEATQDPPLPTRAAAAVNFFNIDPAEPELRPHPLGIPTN
# C-X-C chemokine receptor type 2 (Homo sapiens), sequence (P25025 whole entry): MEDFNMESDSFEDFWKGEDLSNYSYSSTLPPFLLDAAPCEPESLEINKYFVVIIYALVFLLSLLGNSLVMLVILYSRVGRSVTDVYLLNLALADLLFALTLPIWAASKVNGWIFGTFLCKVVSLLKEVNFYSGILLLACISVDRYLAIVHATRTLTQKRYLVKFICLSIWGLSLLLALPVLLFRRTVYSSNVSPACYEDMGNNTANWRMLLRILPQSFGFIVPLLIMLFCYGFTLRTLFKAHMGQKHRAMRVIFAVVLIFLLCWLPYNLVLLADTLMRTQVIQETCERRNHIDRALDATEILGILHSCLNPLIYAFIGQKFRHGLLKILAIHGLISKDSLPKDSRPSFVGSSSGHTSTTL
# D(2) dopamine receptor (Homo sapiens), sequence (P14416 whole entry): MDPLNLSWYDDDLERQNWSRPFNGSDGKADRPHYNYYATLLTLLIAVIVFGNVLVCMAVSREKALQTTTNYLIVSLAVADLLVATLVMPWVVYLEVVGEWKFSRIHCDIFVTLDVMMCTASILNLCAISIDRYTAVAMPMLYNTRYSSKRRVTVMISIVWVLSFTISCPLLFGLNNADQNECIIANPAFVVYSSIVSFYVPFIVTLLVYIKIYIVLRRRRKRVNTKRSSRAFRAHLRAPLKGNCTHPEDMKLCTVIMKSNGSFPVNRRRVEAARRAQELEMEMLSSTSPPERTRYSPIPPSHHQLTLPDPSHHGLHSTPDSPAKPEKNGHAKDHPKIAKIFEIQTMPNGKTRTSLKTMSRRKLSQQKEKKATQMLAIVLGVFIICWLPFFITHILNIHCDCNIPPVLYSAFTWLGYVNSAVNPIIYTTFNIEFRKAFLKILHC
# Type-1 angiotensin II receptor (Homo sapiens), sequence (P30556 whole entry): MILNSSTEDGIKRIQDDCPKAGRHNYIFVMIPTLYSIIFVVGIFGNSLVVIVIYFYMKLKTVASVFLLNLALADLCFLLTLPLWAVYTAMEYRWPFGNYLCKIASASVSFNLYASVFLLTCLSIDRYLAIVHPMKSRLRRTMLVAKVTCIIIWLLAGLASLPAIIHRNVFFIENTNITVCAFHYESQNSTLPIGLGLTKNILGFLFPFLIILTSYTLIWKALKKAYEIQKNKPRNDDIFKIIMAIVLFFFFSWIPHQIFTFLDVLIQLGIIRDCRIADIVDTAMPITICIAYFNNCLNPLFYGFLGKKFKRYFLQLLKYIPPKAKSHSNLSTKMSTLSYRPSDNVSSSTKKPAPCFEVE
# C-C chemokine receptor type 1 (Homo sapiens), sequence (P32246 whole entry): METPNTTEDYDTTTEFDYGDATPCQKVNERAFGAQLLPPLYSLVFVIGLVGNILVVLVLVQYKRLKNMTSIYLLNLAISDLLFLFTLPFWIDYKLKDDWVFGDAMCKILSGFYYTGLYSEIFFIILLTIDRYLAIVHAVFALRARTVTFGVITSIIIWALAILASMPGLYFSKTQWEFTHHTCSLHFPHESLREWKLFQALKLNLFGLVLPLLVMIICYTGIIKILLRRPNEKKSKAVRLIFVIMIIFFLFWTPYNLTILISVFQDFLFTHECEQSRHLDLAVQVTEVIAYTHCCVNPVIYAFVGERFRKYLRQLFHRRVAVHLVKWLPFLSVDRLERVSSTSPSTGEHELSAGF
# Beta-1 adrenergic receptor (Homo sapiens), sequence (P08588 whole entry, looked up): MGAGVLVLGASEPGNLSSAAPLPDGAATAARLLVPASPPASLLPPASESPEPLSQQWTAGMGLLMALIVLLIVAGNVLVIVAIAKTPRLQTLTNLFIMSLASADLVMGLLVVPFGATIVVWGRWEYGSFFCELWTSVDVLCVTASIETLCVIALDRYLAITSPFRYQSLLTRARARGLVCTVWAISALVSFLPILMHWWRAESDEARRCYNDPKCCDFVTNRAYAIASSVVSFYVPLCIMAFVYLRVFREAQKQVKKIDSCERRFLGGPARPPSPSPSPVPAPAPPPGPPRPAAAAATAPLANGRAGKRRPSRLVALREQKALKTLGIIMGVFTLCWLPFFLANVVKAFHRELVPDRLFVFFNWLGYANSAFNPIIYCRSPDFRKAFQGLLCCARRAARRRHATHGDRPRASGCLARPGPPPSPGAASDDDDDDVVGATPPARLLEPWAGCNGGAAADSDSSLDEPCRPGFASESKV
# Sodium-dependent serotonin transporter, sequence (P31645 whole entry): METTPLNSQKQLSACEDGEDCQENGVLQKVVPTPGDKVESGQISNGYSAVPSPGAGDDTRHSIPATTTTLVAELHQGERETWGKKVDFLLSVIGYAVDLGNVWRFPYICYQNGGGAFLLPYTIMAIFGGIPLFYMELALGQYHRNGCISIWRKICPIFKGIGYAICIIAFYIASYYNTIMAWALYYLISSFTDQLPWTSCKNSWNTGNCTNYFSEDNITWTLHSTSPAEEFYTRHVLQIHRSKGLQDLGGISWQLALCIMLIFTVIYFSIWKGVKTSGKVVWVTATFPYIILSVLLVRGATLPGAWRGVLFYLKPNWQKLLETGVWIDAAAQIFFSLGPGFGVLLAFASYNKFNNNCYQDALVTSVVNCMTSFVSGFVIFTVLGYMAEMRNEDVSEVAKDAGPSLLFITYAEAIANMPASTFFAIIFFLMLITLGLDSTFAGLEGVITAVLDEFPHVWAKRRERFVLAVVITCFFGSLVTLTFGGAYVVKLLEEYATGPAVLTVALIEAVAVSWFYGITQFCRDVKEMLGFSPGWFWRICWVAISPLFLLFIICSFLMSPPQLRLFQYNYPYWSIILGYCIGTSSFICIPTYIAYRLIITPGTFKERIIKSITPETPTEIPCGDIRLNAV
# Histamine H2 receptor (Homo sapiens), sequence (P25021 whole entry): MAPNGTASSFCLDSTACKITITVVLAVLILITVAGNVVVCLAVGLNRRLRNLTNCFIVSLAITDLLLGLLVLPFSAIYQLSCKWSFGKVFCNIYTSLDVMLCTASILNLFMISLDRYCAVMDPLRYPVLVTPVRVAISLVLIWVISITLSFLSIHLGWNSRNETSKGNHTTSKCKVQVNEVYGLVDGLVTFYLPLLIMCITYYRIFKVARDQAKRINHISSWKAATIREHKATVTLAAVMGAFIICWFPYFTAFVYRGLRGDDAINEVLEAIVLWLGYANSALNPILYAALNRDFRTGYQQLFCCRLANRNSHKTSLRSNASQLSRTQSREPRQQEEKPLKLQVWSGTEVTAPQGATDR
# Cholecystokinin receptor type A (Homo sapiens), sequence (P32238 whole entry): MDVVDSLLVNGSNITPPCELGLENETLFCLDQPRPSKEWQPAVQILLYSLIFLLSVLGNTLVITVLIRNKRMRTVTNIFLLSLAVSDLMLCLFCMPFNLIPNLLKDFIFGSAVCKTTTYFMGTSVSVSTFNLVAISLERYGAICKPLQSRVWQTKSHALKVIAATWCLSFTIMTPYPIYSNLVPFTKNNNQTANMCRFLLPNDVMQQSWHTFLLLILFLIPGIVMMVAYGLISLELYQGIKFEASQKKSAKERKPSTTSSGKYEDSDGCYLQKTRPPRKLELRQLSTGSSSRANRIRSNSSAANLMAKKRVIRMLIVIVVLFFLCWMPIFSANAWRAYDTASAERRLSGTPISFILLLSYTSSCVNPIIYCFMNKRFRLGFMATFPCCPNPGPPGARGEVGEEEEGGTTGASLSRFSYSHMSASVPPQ
# Prostaglandin E2 receptor EP4 subtype (Homo sapiens), sequence (P35408 whole entry): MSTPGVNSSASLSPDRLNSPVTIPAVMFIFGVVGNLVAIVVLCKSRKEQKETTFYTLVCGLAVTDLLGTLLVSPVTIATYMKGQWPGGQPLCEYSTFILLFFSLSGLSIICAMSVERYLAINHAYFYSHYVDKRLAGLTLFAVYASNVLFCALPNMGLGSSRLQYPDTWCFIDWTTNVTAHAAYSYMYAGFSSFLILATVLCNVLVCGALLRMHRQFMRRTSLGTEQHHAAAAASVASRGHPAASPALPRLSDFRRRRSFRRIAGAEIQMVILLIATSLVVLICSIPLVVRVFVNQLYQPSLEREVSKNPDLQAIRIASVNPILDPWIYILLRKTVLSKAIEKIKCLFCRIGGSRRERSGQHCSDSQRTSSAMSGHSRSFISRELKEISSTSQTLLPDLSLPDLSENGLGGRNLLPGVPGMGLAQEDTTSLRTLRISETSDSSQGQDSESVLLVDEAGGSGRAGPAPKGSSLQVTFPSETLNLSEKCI
compound,measurement,setting,value
CN(C)CCC(c1ccc(Cl)c(Cl)c1)N1CCOCC1 (centres undefined),Activity,Salmonella typhimurium [1],32
same,Activity,Salmonella typhimurium [2],36
same,Activity,Salmonella typhimurium [3],30
same,Activity,Salmonella typhimurium [4],31
same,Activity,Salmonella typhimurium [5],12
same,IC50,[6],0.378 µM
same,inhibition in vivo at 10 mg/kg,Rattus norvegicus [7],47%
same,inhibition in vivo at 20 mg/kg,Rattus norvegicus [8],66%
same,survival at 336 h,[9],60%
same,MRT,[10],1.06 h
same,Vd/F,[11],164 L/kg
same,CL/F,[12],417 mL/min/kg
same,Cmax,[13],26.8 ng/mL
same,Cmax,[14],48.5 ng/mL
same,concentration at 0.08 h,[15],48.5 ng/mL
same,concentration at 1 h,[16],33.5 ng/mL
same,concentration at 4 h,[17],3.7 ng/mL
same,Kp at 0.08 h,[18],23.1
same,Kp at 4 h,[19],11.4
same,inhibition,[20],2.6%
same,inhibition,[21],11%
same,inhibition,[22],-9.5%
same,inhibition,[23],1%
same,inhibition,[24],4%
same,inhibition,[25],9.3%
same,inhibition,[26],22.1%
same,inhibition,[27],-8%
same,inhibition,[28],-1.2%
same,inhibition,[29],2.4%
same,inhibition,[30],3.2%
same,inhibition at 10 µM,[31],41.8%
same,inhibition,Homo sapiens,-3.8%
same,concentration at 2 h,[32],178 ng/mL
same,concentration at 0.08 h,[33],1120 ng/mL
